Assay results gathered from unrelated publications.
Lines come from different studies, so protocols differ. In brackets after ≈: the same amount, converted by molar mass.

Compound | tested on | assay | test system | setting | measurement | value
O=C(Nc1ccc(-c2cn(Cc3ccc(Cl)cc3)nn2)cc1)Nc1ccccc1Br | Huh-7 | cell growth or viability, CCK-8 | – | 50 µM, 48 h | viability | 80.2%
Cc1ccccc1Cn1cc(-c2cccc(NC(=O)Nc3ccc(F)cc3)c2)nn1 | Huh-7 | cell growth or viability, CCK-8 | – | 50 µM, 48 h | viability | 46%
CN1CCN(c2ccc(-c3ccc4nncc(Nc5ncccn5)c4c3)cc2)CC1 | Trypanosoma cruzi | parasite growth | C2C12 | intracellular, amastigote | EC50 | 7.9 µM
COc1ccc(NC(=O)Nc2ccc(-c3cn(Cc4cccc(Cl)c4)nn3)cc2)cc1 | Huh-7 | cell growth or viability, CCK-8 | – | 72 h | IC50 | > 50 µM
O=C(Nc1ccc(Cl)cc1)Nc1ccc(-c2cn(Cc3ccc(Cl)cc3)nn2)cc1 | Huh-7 | cell growth or viability, CCK-8 | – | 50 µM, 48 h | viability | 83.6%
COc1ccc(NC(=O)Nc2cccc(-c3cn(Cc4ccc(Cl)cc4)nn3)c2)cc1 | Huh-7 | cell growth or viability, CCK-8 | – | 72 h | IC50 | 15.5 µM
O=C(NCc1cn(Cc2ccc(Cl)cc2)nn1)Nc1ccc(Cl)cc1 | Huh-7 | cell growth or viability, CCK-8 | – | 50 µM, 48 h | viability | 65.7%
Cc1ccc(Nc2cnnc3ccc(-c4ccc(N5CCCN(C)CC5)cc4)cc23)cn1 | Trypanosoma cruzi | parasite growth | C2C12 | intracellular, amastigote | EC50 | 6.1 µM
COc1ccc(NC(=O)NCc2cn(Cc3ccc(C)cc3)nn2)cc1 | Huh-7 | cell growth or viability, CCK-8 | – | 72 h | IC50 | > 50 µM
COc1ccc(Nc2cnnc3ccc(-c4ccc(N5CCN(C)CC5)cc4)cc23)nc1 | Trypanosoma cruzi | parasite growth | C2C12 | intracellular, amastigote | EC50 | 1.7 µM
O=C(Nc1ccc(Cl)cc1)Nc1cccc(-c2cn(Cc3ccc(Cl)cc3)nn2)c1 | Huh-7 | cell growth or viability, CCK-8 | – | 50 µM, 48 h | viability | 84%
COc1ccc(Nc2cnnc3ccc(-c4ccc(N5CCN(C)CC5)cc4)cc23)cc1Cl | Trypanosoma cruzi | parasite growth | C2C12 | intracellular, amastigote | EC50 | 2.4 µM
COc1ccc(NC(=O)NCc2cn(Cc3ccc(Br)cc3)nn2)cc1 | Huh-7 | cell growth or viability, CCK-8 | – | 50 µM, 72 h | viability | 86%
Cc1ccc(C(C)C)c(OC2=C(Cl)C(=O)c3ccccc3C2=O)c1 | Alternaria alternata | microbial growth, broth dilution | – | – | MIC | 12 µg/mL (≈ 35.2 µM)
COc1ccc(NC(=O)Nc2cccc(-c3cn(Cc4ccc(C)cc4)nn3)c2)cc1 | Huh-7 | cell growth or viability, CCK-8 | – | 72 h | IC50 | 19.3 µM
COc1ccc(Nc2cnnc3ccc(-c4cnc(N5CCN(C)CC5)nc4)cc23)cc1Cl | Trypanosoma cruzi | parasite growth | C2C12 | intracellular, amastigote | EC50 | 5.7 µM
O=C(Nc1cccc(-c2cn(Cc3ccc(Cl)cc3)nn2)c1)Nc1ccccc1Br | Huh-7 | cell growth or viability, CCK-8 | – | 50 µM, 48 h | viability | 53.1%
O=C(Cn1ccnc1[N+](=O)[O-])NCc1ccccc1 | Trypanosoma cruzi | parasite growth | – | 72 h, epimastigote | IC50 | 1.57 µg/mL
O=C(NCc1cn(Cc2cccc(Cl)c2)nn1)Nc1ccc(Cl)cc1 | Huh-7 | cell growth or viability, CCK-8 | – | 50 µM, 72 h | viability | 82.2%
COc1ccc(NC(=O)Nc2cccc(-c3cn(Cc4cccc(Cl)c4)nn3)c2)cc1 | Huh-7 | cell growth or viability, CCK-8 | – | 50 µM, 48 h | viability | 65.5%
Cc1ccc(Nc2cnnc3cc(-c4cnc(N5CCCN(C)CC5)nc4)ccc23)cn1 | Trypanosoma cruzi | parasite growth | C2C12 | intracellular, amastigote | EC50 | > 10 µM
O=C(NCc1cn(Cc2ccc(Br)cc2)nn1)Nc1ccccc1Br | Huh-7 | cell growth or viability, CCK-8 | – | 50 µM, 72 h | viability | 72.9%
COc1ccc(Nc2cnnc3cc(-c4cnc(N5CCCN(C)CC5)nc4)ccc23)nc1 | Trypanosoma cruzi | parasite growth | C2C12 | intracellular, amastigote | EC50 | 7.5 µM
O=C(Cn1ccnc1[N+](=O)[O-])NCc1ccccc1 | Trypanosoma cruzi | parasite growth | Vero, TULAHUEN | 72 h, intracellular, amastigote | IC50 | 2.23 µM
